# Experimental data published in ChEMBL document CHEMBL3046592, “Organophosphorus derivatives containing piperazine dithiosemicarbazones as chemotherapeutants against fungal pathogens of sugarcane” (2005).
# Columns and labels:
# Format in all cases: functional
# Settings in all cases: 168 h
# [1] = test system: Curvularia pallescens; assay: Fungicidal activity against Cochliobolus pallescens assessed as mycelial inhibition at 1000 ppm at 28 +/- 2 degC measured after 7 days by food poison technique
# Method in brief: (§1)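 Poisoned-food test on oatmeal agar. The compound was dissolved in 0.5 cm3 of solvent and mixed into the medium to give the stated ppm. Controls received the same amount of solvent only. A 5 mm mycelial disk, cut from the periphery of a 2-week-old culture, was placed at the plate centre. Plates were incubated 7 days at 28 ± 2 °C, in triplicate. Percent inhibition = (dc − dt)/dc × 100, using mean colony diameters of control (dc) and treatment (dt).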
# [2] = test system: Curvularia pallescens; assay: Fungicidal activity against Cochliobolus pallescens assessed as mycelial inhibition at 10 ppm at 28 +/- 2 degC measured after 7 days by food poison technique; method in brief: as §1
# [3] = test system: Curvularia pallescens; assay: Fungicidal activity against Cochliobolus pallescens assessed as mycelial inhibition at 100 ppm at 28 +/- 2 degC measured after 7 days by food poison technique; method in brief: as §1
# [4] = test system: Fusarium oxysporum; assay: Fungicidal activity against Fusarium oxysporum assessed as mycelial inhibition at 1000 ppm at 28 +/- 2 degC measured after 7 days by food poison technique; method in brief: as §1
# [5] = test system: Fusarium oxysporum; assay: Fungicidal activity against Fusarium oxysporum assessed as mycelial inhibition at 100 ppm at 28 +/- 2 degC measured after 7 days by food poison technique; method in brief: as §1
# [6] = test system: Colletotrichum falcatum; assay: Fungicidal activity against Glomerella tucumanensis assessed as mycelial inhibition at 1000 ppm at 28 +/- 2 degC measured after 7 days by food poison technique; method in brief: as §1
# [7] = test system: Fusarium oxysporum; assay: Fungicidal activity against Fusarium oxysporum assessed as mycelial inhibition at 10 ppm at 28 +/- 2 degC measured after 7 days by food poison technique; method in brief: as §1
# [8] = test system: Colletotrichum falcatum; assay: Fungicidal activity against Glomerella tucumanensis assessed as mycelial inhibition at 100 ppm at 28 +/- 2 degC measured after 7 days by food poison technique; method in brief: as §1
# [9] = test system: Colletotrichum falcatum; assay: Fungicidal activity against Glomerella tucumanensis assessed as mycelial inhibition at 10 ppm at 28 +/- 2 degC measured after 7 days by food poison technique; method in brief: as §1
# [10] = test system: Curvularia pallescens; assay: Fungicidal activity against Cochliobolus pallescens assessed as mycelial inhibition at 28 +/- 2 degC measured after 7 days by food poison technique
# [11] = test system: Fusarium oxysporum; assay: Fungicidal activity against Fusarium oxysporum assessed as mycelial inhibition at 28 +/- 2 degC measured after 7 days by food poison technique
# [12] = test system: Colletotrichum falcatum; assay: Fungicidal activity against Glomerella tucumanensis assessed as mycelial inhibition at 28 +/- 2 degC measured after 7 days by food poison technique
SMILES,inhibition at 1000 ppm [1] [%],inhibition at 10 ppm [2] [%],inhibition at 100 ppm [3] [%],inhibition at 1000 ppm [4] [%],inhibition at 100 ppm [5] [%],inhibition at 1000 ppm [6] [%],inhibition at 10 ppm [7] [%],inhibition at 100 ppm [8] [%],inhibition at 10 ppm [9] [%],MIC [10] [µg/mL],MIC [11] [µg/mL],MIC [12] [µg/mL]
CCOP(=O)(OCC)S/C(=N\N=C\c1ccc([N+](=O)[O-])cc1)N1CCN(/C(=N\N=C\c2ccc([N+](=O)[O-])cc2)SP(=O)(OCC)OCC)CC1,89.2,35.6,58.2,62.6,40.2,65.2,27.5,40.8,25.8,,,
S=C(N/N=C/c1ccccc1Cl)N1CCN(C(=S)N/N=C/c2ccccc2Cl)CC1,66.2,27.4,47.3,69.2,42,60.3,25.5,30.8,21.2,,,
CCOP(=O)(OCC)S/C(=N/N=C/c1ccccc1Cl)N1CCN(/C(=N\N=C\c2ccccc2Cl)SP(=O)(OCC)OCC)CC1,88.2,47.7,86.8,100,82.4,85.6,56.8,70.6,55.2,,,
S=C(N/N=C/c1ccc(Cl)cc1)N1CCN(C(=S)N/N=C/c2ccc(Cl)cc2)CC1,68.4,38.5,49.2,64.8,41.6,68.2,28.7,35.4,24.8,,,
CCOP(=O)(OCC)S/C(=N/N=C/c1ccc(Cl)cc1)N1CCN(/C(=N\N=C\c2ccc(Cl)cc2)SP(=O)(OCC)OCC)CC1,100,66.6,88.2,100,76.2,100,37.8,72.8,42.5,1000,1000,1000
S=C(N/N=C/c1ccccc1)N1CCN(C(=S)N/N=C/c2ccccc2)CC1,57.4,20.6,32.1,48.8,25.6,53.6,14.3,28.9,14.1,,,
CCOP(=O)(OCC)S/C(=N/N=C/c1ccccc1)N1CCN(/C(=N\N=C\c2ccccc2)SP(=O)(OCC)OCC)CC1,75,32.8,49.5,66.5,35.6,73.4,24.8,40.2,25.8,,,
COc1ccc(/C=N/NC(=S)N2CCN(C(=S)N/N=C/c3ccc(OC)cc3)CC2)cc1,67.2,28.6,45.8,66.8,40.2,65.9,35.3,37.6,22.1,,,
CCOP(=O)(OCC)S/C(=N/N=C/c1ccc(OC)cc1)N1CCN(/C(=N\N=C\c2ccc(OC)cc2)SP(=O)(OCC)OCC)CC1,100,42.2,80.5,100,70.6,100,53.2,58.6,36.4,1000,1000,1000
O=[N+]([O-])c1ccc(/C=N/NC(=S)N2CCN(C(=S)N/N=C/c3ccc([N+](=O)[O-])cc3)CC2)cc1,59.6,22.7,31.1,44.8,23.9,46.6,16.2,24.3,11.6,,,
COC(=O)Nc1nc2ccccc2[nH]1 [CARBENDAZIM],,,,,,,,,,4000,3000,4000
COC(=O)NC(=S)Nc1ccccc1NC(=S)NC(=O)OC [THIOPHANATE METHYL],,,,,,,,,,4000,4000,4000
